Test results taken from ChEMBL document CHEMBL4196121, “Meridianin D Analogues Display Antibiofilm Activity against MRSA and Increase Colistin Efficacy in Gram-Negative Bacteria” (ACS Med Chem Lett, 2018).
Calls of active or inactive are those of the source. The calls are words filed in the database; no cut-off is given here.

Key:
Acinetobacter baumannii [1] = assay: Potentiation of colistin-induced antimicrobial activity against Acinetobacter baumannii isolate 4106 after 16 hrs in presence of 0.01% triton X-100 by broth microdilution assay; format: functional, organism-based
Acinetobacter baumannii [2] = assay: Antibacterial activity against Acinetobacter baumannii isolate 3941 after 16 hrs by broth microdilution assay; format: organism-based
Staphylococcus aureus [3] = assay: Inhibition of biofilm formation in methicillin-resistant Staphylococcus aureus ATCC 43300 after 24 hrs by crystal violet staining based method; format: functional, organism-based; details: ATCC 43300, 24 h
In short: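 Read-out is the IC50, taken as the compound concentration that inhibits 50% of MRSA 43300 biofilm formation.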

Klebsiella pneumoniae [4] = assay: Antibacterial activity against Klebsiella pneumoniae isolate B9 after 16 hrs by broth microdilution assay; details: in vivo
Staphylococcus aureus [5] = assay: Antibacterial activity against methicillin-resistant Staphylococcus aureus ATCC 1556 after 16 hrs by broth microdilution assay; format: functional; details: ATCC 1556, 16 h
Staphylococcus aureus [6] = assay: Antibiofilm activity against methicillin-resistant Staphylococcus aureus ATCC 43300 assessed induction of dispersion of preformed biofilm after 24 hrs by crystal violet staining based method; format: functional, organism-based; details: ATCC 43300, 24 h
Staphylococcus aureus [7] = assay: Antibiofilm activity against methicillin-resistant Staphylococcus aureus ATCC 43300 assessed as dispersion of preformed biofilm at 80 uM after 24 hrs by crystal violet staining based method relative to control; format: functional
Staphylococcus aureus [8] = assay: Antibacterial activity against methicillin-resistant Staphylococcus aureus ATCC 6538 after 16 hrs by broth microdilution assay; format: functional; details: ATCC 6538, 16 h
Acinetobacter baumannii [9] = assay: Antibacterial activity against Acinetobacter baumannii isolate 4106 after 16 hrs by broth microdilution assay; format: organism-based
Enterococcus faecium = assay: Antibacterial activity against vancomycin-resistant Enterococcus faecium ATCC 51559 after 16 hrs by broth microdilution assay; format: functional; details: ATCC 51559, 16 h
Acinetobacter baumannii [10] = assay: Antibacterial activity against Acinetobacter baumannii ATCC 17978 after 16 hrs by broth microdilution assay; format: organism-based
Escherichia coli [11] = assay: Antibacterial activity against Escherichia coli ATCC 25922 after 16 hrs by broth microdilution assay; format: organism-based
Acinetobacter baumannii [12] = assay: Potentiation of colistin-induced antimicrobial activity against Acinetobacter baumannii ATCC 19606 assessed as fold reduction in colistin MIC after 16 hrs by broth microdilution assay; format: functional, ATCC 19606 = CIP 70.34 = JCM 6841
In short: (§1)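 Analogue at a fixed 60 μM unless otherwise noted, combined with colistin against the Gram-negative strain. Potentiation is read as the fold reduction in colistin MIC relative to colistin alone. A. baumannii 3941/4106 and K. pneumoniae C3/B9 are primary clinical isolates with genomically encoded colistin resistance.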

Klebsiella pneumoniae [13] = assay: Potentiation of colistin-induced antimicrobial activity against Klebsiella pneumoniae isolate B9 after 16 hrs in presence of 0.01% triton X-100 by broth microdilution assay; format: functional, organism-based
Acinetobacter baumannii [14] = assay: Antibacterial activity against Acinetobacter baumannii ATCC 17978 expressing mcr1 gene after 16 hrs by broth microdilution assay; format: organism-based; details: in vitro
Acinetobacter baumannii [15] = assay: Potentiation of colistin-induced antimicrobial activity against Acinetobacter baumannii isolate 3941 after 16 hrs by broth microdilution assay; format: functional, organism-based; in short: as §1
Escherichia coli [16] = assay: Antibacterial activity against Escherichia coli ATCC 25922 expressing mcr1 gene after 16 hrs by broth microdilution assay; format: organism-based; details: in vitro
Acinetobacter baumannii [17] = assay: Antibacterial activity against Acinetobacter baumannii ATCC 19606 after 16 hrs by broth microdilution assay; format: organism-based, ATCC 19606 = CIP 70.34 = JCM 6841; details: for MIC: […]
Acinetobacter baumannii [18] = assay: Potentiation of colistin-induced antimicrobial activity against Acinetobacter baumannii ATCC 17978 assessed as fold reduction in colistin MIC after 16 hrs by broth microdilution assay; format: functional; in short: as §1
Staphylococcus aureus [19] = assay: Potentiation of vancomycin-induced antibacterial activity against methicillin-resistant Staphylococcus aureus ATCC 43300 assessed as dispersion of preformed biofilm after 24 hrs by crystal violet staining based method; format: functional, organism-based; details: ATCC 43300, 24 h
Klebsiella pneumoniae [20] = assay: Potentiation of colistin-induced antimicrobial activity against Klebsiella pneumoniae isolate C3 assessed as fold reduction in colistin MIC after 16 hrs by broth microdilution assay; format: functional; in short: as §1
Acinetobacter baumannii [21] = assay: Antibacterial activity against Acinetobacter baumannii isolate 5075 after 16 hrs by broth microdilution assay; format: organism-based
Klebsiella pneumoniae [22] = assay: Antibacterial activity against Klebsiella pneumoniae isolate C3 after 16 hrs by broth microdilution assay; details: for MIC: […]
Staphylococcus aureus [23] = assay: Antibacterial activity against methicillin-resistant Staphylococcus aureus ATCC 43300 after 16 hrs by broth microdilution assay; format: functional; details: ATCC 43300, 16 h
Klebsiella pneumoniae [24] = assay: Antibacterial activity against Klebsiella pneumoniae ATCC 2146 expressing NDM1 gene after 16 hrs by broth microdilution assay; format: organism-based; details: for MIC: […]; for Activity: in vitro
Klebsiella pneumoniae [25] = assay: Potentiation of colistin-induced antimicrobial activity against Klebsiella pneumoniae ATCC 2146 expressing NDM1 gene assessed as fold reduction in colistin MIC after 16 hrs by broth microdilution assay; format: functional; in short: as §1
Acinetobacter baumannii [26] = assay: Potentiation of colistin-induced antimicrobial activity against Acinetobacter baumannii isolate 5075 assessed as fold reduction in colistin MIC after 16 hrs by broth microdilution assay; format: functional; in short: as §1
Acinetobacter baumannii [27] = assay: Potentiation of colistin-induced antimicrobial activity against Acinetobacter baumannii isolate 4106 assessed as fold reduction in colistin MIC after 16 hrs by broth microdilution assay; format: functional; in short: as §1
Klebsiella pneumoniae [28] = assay: Potentiation of colistin-induced antimicrobial activity against Klebsiella pneumoniae isolate B9 after 16 hrs by broth microdilution assay; format: functional, organism-based; in short: as §1
Acinetobacter baumannii [29] = assay: Potentiation of colistin-induced antimicrobial activity against Acinetobacter baumannii ATCC 17978 expressing mcr1 gene assessed as fold reduction in colistin MIC after 16 hrs by broth microdilution assay; format: functional; in short: as §1
Escherichia coli [30] = assay: Potentiation of colistin-induced antimicrobial activity against Escherichia coli ATCC 25922 assessed as fold reduction in colistin MIC after 16 hrs by broth microdilution assay; format: functional; in short: as §1
Klebsiella pneumoniae [31] = assay: Potentiation of colistin-induced antimicrobial activity against Klebsiella pneumoniae isolate B9 assessed as fold reduction in colistin MIC after 16 hrs by broth microdilution assay; format: functional; in short: as §1
Escherichia coli [32] = assay: Potentiation of colistin-induced antimicrobial activity against Escherichia coli ATCC 25922 expressing mcr1 gene assessed as fold reduction in colistin MIC after 16 hrs by broth microdilution assay; format: functional; in short: as §1
Staphylococcus aureus [33] = assay: Antibiofilm activity against methicillin-resistant Staphylococcus aureus ATCC 43300 assessed as dispersion of preformed biofilm after 24 hrs by crystal violet staining based method
Staphylococcus aureus [34] = assay: Effect on planktonic growth of methicillin-resistant Staphylococcus aureus ATCC 43300 at 60 uM after 16 hrs by broth microdilution assay; format: organism-based
Staphylococcus aureus [35] = assay: Antibiofilm activity against methicillin-resistant Staphylococcus aureus ATCC 43300 at < 60 uM after 16 hrs by broth microdilution assay; format: functional, organism-based

Row | SMILES | MIC (Acinetobacter baumannii [2]) [µM] | IC50 (Staphylococcus aureus [3]) [µM] | MIC (Klebsiella pneumoniae [4]) [µM] | EC50 (Staphylococcus aureus [6]) [µM] | MIC (Acinetobacter baumannii [9]) [µM] | MIC (Acinetobacter baumannii [10]) [µM] | MIC (Escherichia coli [11]) [µM] | fold change (FC) (Acinetobacter baumannii [12]) | MIC (Acinetobacter baumannii [14]) [µM] | MIC (Escherichia coli [16]) [µM] | MIC (Acinetobacter baumannii [17]) [µM] | fold change (FC) (Acinetobacter baumannii [18]) | EC50 (Staphylococcus aureus [19]) [µM] | fold change (FC) (Klebsiella pneumoniae [20]) | MIC (Acinetobacter baumannii [21]) [µM] | MIC (Klebsiella pneumoniae [22]) [µM] | MIC (Staphylococcus aureus [23]) [µM] | MIC (Klebsiella pneumoniae [24]) [µM] | fold change (FC) (Klebsiella pneumoniae [25]) | fold change (FC) (Escherichia coli [30]) | further results
1 | Brc1ccc2[nH]cc(-c3ccnc(NCc4ccccc4)n3)c2c1.Cl | > 200 | 9.62 | > 200 | > 80 | > 200 | > 200 | > 200 | 16 | > 200 | > 200 | > 200 | 16 | > 80 | 512 | > 200 | > 200 | 6.25 | > 200 |  |  | Activity (Acinetobacter baumannii [1]): inactive; MIC (Staphylococcus aureus [5]): 6.25 µM; Activity (Staphylococcus aureus [7]): 26.2%; MIC (Staphylococcus aureus [8]): 6.25 µM; MIC (Enterococcus faecium): 25 µM; Activity (Klebsiella pneumoniae [13]): inactive; Activity (Acinetobacter baumannii [15]): Active
2 | CCCn1cc(-c2ccnc(N)n2)c2cc(Br)ccc21.Cl | > 200 | 69.3 | > 200 |  | > 200 | > 200 | > 200 |  | > 200 | > 200 | > 200 | 16 |  |  | > 200 | > 200 | 100 | > 200 | 16 | 16 | fold change (FC) (Acinetobacter baumannii [26]): 128; fold change (FC) (Acinetobacter baumannii [27]): 64; Activity (Klebsiella pneumoniae [28]): Active; fold change (FC) (Acinetobacter baumannii [29]): 4; fold change (FC) (Klebsiella pneumoniae [31]): 512; fold change (FC) (Escherichia coli [32]): 4
3 | CCCCn1cc(-c2ccnc(N)n2)c2cc(Br)ccc21.Cl | > 200 | 38.1 | > 200 | > 160 | > 200 | > 200 | > 200 | 16 | > 200 | > 200 | > 200 | 16 |  |  | > 200 | > 200 | 50 | > 200 |  | 16 | EC50 (Staphylococcus aureus [33]): Not Active
4 | CNc1nccc(-c2c[nH]c3ccc(Br)cc23)n1.Cl | > 200 | 28.9 | > 200 | 73.1 | > 200 | > 200 | > 200 | 16 | > 200 | > 200 | > 200 |  | 71.4 | 512 | > 200 | > 200 | 100 | > 200 |  |  | Activity (Klebsiella pneumoniae [28]): Active
5 | Cl.Nc1nc(-c2c[nH]c3ccc(Br)cc23)c[nH]1 |  |  |  | 102 |  |  |  |  |  |  |  |  | > 100 |  |  |  | 25 |  |  |  | Activity (Acinetobacter baumannii [2]): Toxic; Activity (Klebsiella pneumoniae [4]): Toxic; Activity (Acinetobacter baumannii [9]): Toxic; Activity (Acinetobacter baumannii [10]): Toxic; Activity (Staphylococcus aureus [34]): Toxic; Activity (Acinetobacter baumannii [17]): Toxic; Activity (Acinetobacter baumannii [21]): Toxic; Activity (Staphylococcus aureus [35]): inactive; Activity (Klebsiella pneumoniae [22]): Toxic; Activity (Klebsiella pneumoniae [24]): Toxic
6 | CCCn1cc(-c2ccnc(N)n2)c2ccc(Br)cc21.Cl |  | 34.3 |  | > 160 |  |  |  | 16 |  |  |  |  |  |  |  |  | 200 |  |  |  | Activity (Acinetobacter baumannii [2]): Toxic; Activity (Klebsiella pneumoniae [4]): Toxic; Activity (Acinetobacter baumannii [9]): Toxic; Activity (Acinetobacter baumannii [10]): Toxic; Activity (Acinetobacter baumannii [17]): Toxic; EC50 (Staphylococcus aureus [33]): Not Active; Activity (Acinetobacter baumannii [21]): Toxic; Activity (Klebsiella pneumoniae [22]): Toxic; Activity (Klebsiella pneumoniae [24]): Toxic
7 | Cl.Nc1nc(-c2c[nH]c3cc(Br)ccc23)c[nH]1 |  |  |  | 101 |  |  |  |  |  |  |  |  | > 100 |  |  |  | 25 |  |  |  | Activity (Acinetobacter baumannii [2]): Toxic; Activity (Klebsiella pneumoniae [4]): Toxic; Activity (Acinetobacter baumannii [9]): Toxic; Activity (Acinetobacter baumannii [10]): Toxic; Activity (Staphylococcus aureus [34]): Toxic; Activity (Acinetobacter baumannii [17]): Toxic; Activity (Acinetobacter baumannii [21]): Toxic; Activity (Staphylococcus aureus [35]): inactive; Activity (Klebsiella pneumoniae [22]): Toxic; Activity (Klebsiella pneumoniae [24]): Toxic
8 | Cl.Nc1nccc(-c2c[nH]c3cc(Br)ccc23)n1 |  | 87.4 |  |  |  |  |  |  |  |  |  | 2 |  |  |  |  | > 200 |  | 2 | 0 | fold change (FC) (Acinetobacter baumannii [26]): 4; fold change (FC) (Acinetobacter baumannii [27]): 64; fold change (FC) (Acinetobacter baumannii [29]): 32; fold change (FC) (Klebsiella pneumoniae [31]): 64; fold change (FC) (Escherichia coli [32]): 2
9 | CN(C)c1nccc(-c2c[nH]c3ccc(Br)cc23)n1.Cl | > 200 | 23.4 | > 200 | > 160 | > 200 | > 200 | > 200 |  | > 200 | > 200 | > 200 |  |  |  | > 200 | > 200 | 100 | > 200 |  |  | EC50 (Staphylococcus aureus [33]): Not Active
10 | CCNc1nccc(-c2c[nH]c3ccc(Br)cc23)n1.Cl | > 200 | 24.6 | > 200 | 75.8 | > 200 | > 200 | > 200 | 16 | > 200 | > 200 | > 200 | 16 | 66.5 | 512 | > 200 | > 200 | 50 | > 200 | 16 | 8 | Activity (Acinetobacter baumannii [1]): inactive; fold change (FC) (Acinetobacter baumannii [26]): 16; fold change (FC) (Acinetobacter baumannii [27]): 512; Activity (Klebsiella pneumoniae [13]): inactive; Activity (Klebsiella pneumoniae [28]): Active; Activity (Acinetobacter baumannii [15]): Active; fold change (FC) (Acinetobacter baumannii [29]): 128; fold change (FC) (Klebsiella pneumoniae [31]): 512; fold change (FC) (Escherichia coli [32]): 16
